Activity calls are given as the source filed them. The rule behind the calls is not given here.
How the values were obtained:
Mus musculus [1] = experiment: Inhibition of lipogenesis in C57BL/6 mouse supplemented with high-fat diet assessed as decrease in weight of inguinal white adipose tissue (iWAT) at 20 mg/kg/day, ip administered for 1 week; format: functional, organism-based; details: time 1.0 weeks
Procedure, shortened: (§1)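 Male C57BL/6 mice were fed high-fat diet for 14 weeks from 5 weeks of age, then injected ip with 20 mg·kg−1·day−1 for 7 days or given vehicle. Epididymal and inguinal WAT were weighed, examined by H&E, and analysed. Transcripts were measured by Trizol/SYBR Green RT-qPCR; proteins by western blot. n = 5–9; mean ± SEM.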

HepG2 = experiment: Inhibition of glucogenesis in human HepG2 cells stimulated with 8-Br-cAMP at 3 uM assessed as effect on change in CBP/CREB interaction measured by coimmunoprecipitation analysis; format: functional, cell-based
Procedure, shortened: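 HepG2 cells treated with 3 μM compound. CREB association with CBP and TORC2 assessed by coimmunoprecipitation (antibody 2 h, protein A/G beads overnight at 4 °C) and western blot.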

Mus musculus [2] = experiment: Inhibition of lipogenesis in C57BL/6 mouse supplemented with high-fat diet assessed as decrease in FABP4 mRNA expression at 20 mg/kg/day, ip administered for 1 week measured measured by RT-qPCR assay; format: functional, organism-based; details: time 1.0 weeks; procedure, shortened: as §1
Mus musculus [3] = experiment: Anti-obesity activity in C57BL/6 mouse supplemented with normal chow diet assessed effect on total lean mass at 20 mg/kg/day, ip administered for 1 week measured by EchoMRI live analysis; format: functional, organism-based; details: time 1.0 weeks
Procedure, shortened: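 Normal-chow male C57BL/6 mice, 8 weeks old, ip 20 mg·kg−1·day−1 daily for 7 days. Total lean and fat mass measured in live animals by EchoMRI. Mean ± SEM, n = 5–9.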

Mus musculus [4] = experiment: Inhibition of hepatic lipogenesis in C57BL/6 mouse supplemented with high fat diet assessed as decrease in triglyceride level at 20 mg/kg/day, ip administered for 1 week; format: functional, organism-based; details: time 1.0 weeks
Procedure, shortened: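 Male C57BL/6 mice received ip A-485 at 20 mg·kg−1·day−1 for 7 days, versus vehicle. NCD mice were 8 weeks old. HFD mice had been on high-fat diet for 14 weeks from 5 weeks of age. Liver triglyceride and total cholesterol content was determined. n = 5–9; mean ± SEM.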

Hepatocyte [5] = experiment: Inhibition of glucogenesis in mouse primary hepatocytes stimulated with 100 uM 8-Br-cAMP assessed as effect on pCREB protein expression at 3 uM measured after 1 hr by western blot analysis; format: functional, cell-based
Procedure, shortened: (§2)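 Primary hepatocytes from C57BL/6 mice, isolated by two-step perfusion, were co-treated with 3 μM A-485 and 100 μM 8-Br-cAMP for 1 h. Phospho-CREB, phospho-AMPK and phospho-TORC2 were detected by western blot of cell lysates. Three independent experiments; mean ± SEM.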

Mus musculus [6] = experiment: Inhibition of lipogenesis in C57BL/6 mouse supplemented with high-fat diet assessed as decrease in FASN mRNA expression at 20 mg/kg/day, ip administered for 1 week measured by RT-qPCR assay; format: functional, organism-based; details: time 1.0 weeks; procedure, shortened: as §1
Mus musculus [7] = experiment: Anti-obesity activity in C57BL/6 mouse supplemented with high fat diet assessed as decrease in blood glucose level at 20 mg/kg/day, ip administered for 1 week measured by pyruvate tolerance test; format: functional, organism-based; details: time 1.0 weeks
Procedure, shortened: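 High-fat diet male C57BL/6 mice (14 weeks on HFD from 5 weeks of age) dosed ip at 20 mg·kg−1·day−1 for 7 days. 16 h fast, then pyruvate 2 g/kg body weight ip; blood glucose tracked.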

Adipocyte [8] = experiment: Inhibition of lipogenesis in mouse adipocytes isolated stromal vascular cells assessed as decrease in FASN mRNA expression measured after 24 hrs by RT-qPCR assay; format: functional, cell-based
Procedure, shortened: (§3)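 Stromal vascular cells from inguinal WAT of C57BL/6 mice, grown in DMEM/F12 + 10% FBS at 37 °C, 10% CO2. At confluence, induced 48 h with 5 μg/ml insulin, 1 μM dexamethasone, 0.5 mM isobutylmethylxanthine, then 6 days in 5 μg/ml insulin; fully differentiated day 8. Mature adipocytes exposed to inhibitor 24 h. Total RNA by Trizol, SYBR Green RT-qPCR; protein by western blot.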

Adipocyte [9] = experiment: Inhibition of lipogenesis in mouse adipocytes isolated stromal vascular cells assessed as decrease in C/EBPalpha mRNA expression measured after 24 hrs by RT-qPCR assay; format: functional, cell-based; procedure, shortened: as §3
Mus musculus [10] = experiment: Inhibition of lipogenesis in C57BL/6 mouse supplemented with normal chow diet assessed as decrease in C/EBPalpha protein expression at 20 mg/kg/day, ip administered for 1 week measured measured by western blot analysis; format: functional, organism-based; details: time 1.0 weeks
Procedure, shortened: (§4)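 Eight-week-old male C57BL/6 mice on normal chow were given 20 mg·kg−1·day−1 ip daily for 7 days or vehicle. Epididymal WAT was collected. Lipogenic, adipogenic and fatty-acid-oxidation transcripts were quantified by Trizol extraction and SYBR Green RT-qPCR. FAS, ACC, PPARγ and C/EBPα protein were assessed by western blot. n = 5–9; mean ± SEM.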

Hepatocyte [11] = experiment: Inhibition of lipogenesis in mouse primary hepatocytes assessed as decrease in ChREBP protein expression at 3 uM in presence of 100 nM insulin and 5 to 25 mM glucose measured after 18 hrs by western blot analysis; format: functional, cell-based
Mus musculus [12] = experiment: Inhibition of lipogenesis in C57BL/6 mouse supplemented with normal chow diet assessed as decrease in PPARgamma protein expression at 20 mg/kg/day, ip administered for 1 week measured measured by western blot analysis; format: functional, organism-based; details: time 1.0 weeks; procedure, shortened: as §4
Mus musculus [13] = experiment: Inhibition of lipogenesis in C57BL/6 mouse supplemented with normal chow diet assessed as decrease in ACC protein expression at 20 mg/kg/day, ip administered for 1 week measured by western blot analysis; format: functional, organism-based; details: time 1.0 weeks; procedure, shortened: as §4
Mus musculus [14] = experiment: Inhibition of hepatic lipogenesis in C57BL/6 mouse supplemented with normal chow diet assessed as effect on ACO mRNA expression at 20 mg/kg/day, ip administered for 1 week measured by RT-qPCR assay; format: functional, organism-based; details: time 1.0 weeks
Procedure, shortened: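 Normal-chow male C57BL/6 mice, 8 weeks old, were injected ip at 20 mg·kg−1·day−1 daily for 7 days or given vehicle. Liver RNA was extracted with Trizol, and fatty-acid-oxidation gene transcripts were quantified by SYBR Green RT-qPCR. n = 5–9; mean ± SEM.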

Mus musculus [15] = experiment: Inhibition of lipogenesis in C57BL/6 mouse supplemented with high-fat diet assessed as decrease in SCD1 mRNA expression at 20 mg/kg/day, ip administered for 1 week measured by RT-qPCR assay; format: functional, organism-based; details: time 1.0 weeks; procedure, shortened: as §1
Mus musculus [16] = experiment: Inhibition of lipogenesis in C57BL/6 mouse supplemented with normal chow diet assessed as decrease in SCD1 mRNA expression at 20 mg/kg/day, ip administered for 1 week measured by RT-qPCR assay; format: functional, organism-based; details: time 1.0 weeks; procedure, shortened: as §4
Mus musculus [17] = experiment: Anti-obesity activity in 16 hrs fasted C57BL/6 mouse supplemented with normal chow diet assessed as decrease in blood glucose level at 20 mg/kg/day, ip administered for 1 week measured after 15 mins by intraperitoneal glucose tolerance test; format: functional, organism-based; details: time 1.0 weeks
Procedure, shortened: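 Male C57BL/6 mice on normal chow, 8 weeks old, given 20 mg·kg−1·day−1 ip daily for 7 days. After 16 h fasting, glucose 2 g/kg body weight ip; blood glucose read during the test. Mean ± SEM, n = 5–9; t test or ANOVA, P < 0.05.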

Hepatocyte [18] = experiment: Inhibition of glucogenesis in mouse primary hepatocytes stimulated with 100 uM 8-Br-cAMP assessed as effect on pTORC2 protein expression at 3 uM measured after 1 hr by western blot analysis; format: functional, cell-based; procedure, shortened: as §2

In the case of `CNC(=O)Nc1ccc2c(c1)CCS21OC(=O)N(CC(=O)N(Cc2ccc(F)cc2)[C@@H](C)C(F)(F)F)C1=O` (some centres undefined), the inhibition (Mus musculus [1]) is reported as “Active”, the inhibition (HepG2) is reported as “inactive” and the inhibition (Mus musculus [2]) is reported as “Active”. For the same molecule, the Activity (Mus musculus [3]) was “inactive”, the inhibition (Mus musculus [4]) was “Active” and the inhibition (Hepatocyte [5]) was “inactive”. The inhibition (Mus musculus [6]) was “Active”, the Activity (Mus musculus [7]) was “Active” and the inhibition (Adipocyte [8]) was “Active”. For the same molecule, the inhibition (Adipocyte [9]) was “Active”, the inhibition (Mus musculus [10]) was “Active” and the inhibition (Hepatocyte [11]) was “Active”. The inhibition (Mus musculus [12]) was “Active”, the inhibition (Mus musculus [13]) was “Active” and the inhibition (Mus musculus [14]) was “inactive”. The inhibition (Mus musculus [15]) was “Active”, the inhibition (Mus musculus [16]) was “Active” and the Activity (Mus musculus [17]) was “Active”. For the same molecule, the inhibition (Hepatocyte [18]) was “inactive”.
